From ChEMBL document CHEMBL1122504, “Heterocyclic Quinones. 4. A new highly cytotoxic drug: 6,7-bis(1-aziridinyl)-5,8-quinazolinedione” (1983)

Legend:
Type in all cases: functional, Mus musculus
[1] = test system: B16; assay: Median survival time of […] melanocarcinoma cell line after a dose of 10 mg/kg administered intraperitoneally on Q01Dx01 treatment schedule; conditions: route intraperitoneal
Procedure, shortened: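 B16 melanocarcinoma: C57Bl/6 mice implanted sc with cell suspension on day 0; single ip dose in 0.15 M NaCl saline given on day 1. Median survival time was recorded in days, with toxicity taken as survivors on day 5. T/C% = treated MST/control MST × 100; >125% is considered significant.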

[2] = test system: P388; assay: Median survival time of P388 lymphocytic leukemia cell line after a dose of 10 mg/kg administered perorally on Q01Dx07 treatment schedule; conditions: route oral
Procedure, shortened: (§1)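 P388 leukaemia: DBA/2 mice inoculated with 10^6 cells on day 0; treatment began day 1 at the stated route and schedule. Drug was dissolved in 0.15 M NaCl saline. The read-out was median survival time (MST, days), with toxicity taken as survivors on day 5. T/C% = treated MST/control MST × 100; ≥125% is considered significant.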

[3] = test system: L1210; assay: Median survival time of L1210 cell line after a dose of 2.5 mg/kg administered intraperitoneally on Q01Dx09 treatment schedule; conditions: route intraperitoneal
Procedure, shortened: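 L1210 leukaemia: DBA/2 mice inoculated ip with 10^5 cells on day 0, with ip drug in 0.15 M NaCl saline on the stated schedule. The read-out was median survival time in days, with toxicity taken as survivors on day 5. T/C% = treated MST/control MST × 100; >125% is considered significant.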

[4] = test system: P388; assay: MST of treated animal over control when administered at a dose of 10 mg/kg intraperitoneally on Q01Dx05 treatment schedule; conditions: route intraperitoneal; procedure, shortened: as §1
[5] = test system: P388; assay: Number of survivors of P388 lymphocytic leukemia cell line on day 5/ number of treated mice at a dose of 3 ip injection of 10 mg/kg on Q04Dx03 treatment schedule; 10/10; conditions: route intraperitoneal

Q: What does the source list for O=C1C(N2CC2)=C(N2CC2)C(=O)c2ncncc21?
A: MST [1]: 20.8 days; MST [2]: 7.6 days; MST [3]: 9.1 days; T/C [4]: 84%; Toxicity Survivors [5]: 10
